In paper PMC5384886 (International Journal for Parasitology: Drugs and Drug …, 2017):
Read-outs that look alike come from different tables or passages of the source.

Tests used:
[1] = test system: Pf3D7 (chloroquine-sensitive) strain; experiment: In vitro P. falciparum whole cell assay; format: cell-based; conditions: Plasmodium falciparum, 72 h, read-out: Pf3D7 IC50
Method in brief: (§1)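 Parasites synchronised to 95% ring stage with 5% sorbitol. Stocks: chloroquine in water, test compounds and dihydroartemisinin in DMSO, diluted in incomplete 1640 medium. Ring-stage cultures (1% parasitaemia, 2% haematocrit) exposed to serial dilutions for 72 h at 37 °C. Growth read by SYBR Green I fluorescence. IC50 from a sigmoidal growth fit.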

[2] = test system: human embryonic lung fibroblast WI38; experiment: Cytotoxicity assay on WI38 cells; format: cell-based; conditions: for SI CC50/IC50 (Pf3D7): CC50 WI38 / IC50 Pf3D7; for SI CC50/IC50 (PfDd2): CC50 WI38 / IC50 PfDd2
Method in brief: (§2)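 WI38 cells harvested at log phase and seeded at 10 000/well in DMEM or MEM with 10% FBS and 1% penicillin-streptomycin. After 12 h adherence at 37 °C, 5% CO2, 2-fold dilutions (final 50 to 1.57 μM) were added in triplicate for 2 days. MTT read-out: 4 h, DMSO solubilisation, 490 nm. CC50 is the mean of two independent experiments. SI = CC50/IC50 for each Pf strain.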

[3] = Cytotoxicity assay on WI38 cells; format: cell-based, human; conditions: human, WI38 cells (human embryonic lung fibroblasts)
Method in brief: as §2

β-hematin formation = experiment: Inhibition assay of β-hematin formation; format: biochemical; conditions: for β-Hematin % Inhibition: at a concentration of 100 μM; for IC50: read-out: β-Hematin IC50
Method in brief: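 NP-40 detergent-mediated β-hematin assay. Compound in DMSO plus NP-40 and water. Hematin was dissolved in DMSO (25 mM stock) and suspended in acetate buffer (pH 4.8; final 0.5 M). Incubated 4 h at 37 °C. Controls: DMSO (negative), chloroquine and amodiaquine (100 μM final). Pyridine-ferrichrome read-out: 5% v/v final pyridine, HEPES pH 7.4, extra acetone, 405 nm. % inhibition at 100 μM; IC50 from concentration series; triplicate, repeated twice.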

[4] = test system: PfDd2 (chloroquine-resistant) strain; experiment: In vitro P. falciparum whole cell assay; format: cell-based; conditions: Plasmodium falciparum, 72 h, read-out: PfDd2 IC50
Method in brief: as §1

adult S. japonicum = experiment: In vitro assay for drug effect on adult S. japonicum; format: cell-based, Schistosoma japonicum; conditions: 72 h
Method in brief: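 Adult worms taken from infected mice 34–38 days post-infection, perfused with ice-cold heparinised HBSS, rinsed three times. Kept in RPMI 1640 with 10% calf serum, penicillin, streptomycin and amphotericin B. Four worm pairs per well, 2 h preincubation at 37 °C, 5% CO2, then compound at final 10 or 5 μg/mL; DMSO control. Scored at 24, 48, 72 h; death = no sucker/body movement for 2 min.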

[5] = test system: juvenile S. japonicum (schistosomula); experiment: In vitro assay for drug effect on juvenile S. japonicum; format: cell-based, Schistosoma japonicum; conditions: 10 μg/mL
Method in brief: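 Cercariae mechanically transformed to schistosomula and kept in RPMI 1640 with 5% FBS, 100 IU/mL penicillin and 100 μg/mL streptomycin at 37 °C, 5% CO2. 50 schistosomula/well exposed to compound at final 10 μg/mL for 72 h, in duplicate, with DMSO negative control. Activity, survival time, mortality and morphology scored microscopically at 12, 24, 48 and 72 h.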

Compound	IC50 [1]	SI CC50/IC50 (Pf3D7) [2]	SI CC50/IC50 (PfDd2) [2]	CC50 at 2 days [3]	β-Hematin % Inhibition (β-hematin formation)	IC50 (β-hematin formation)	IC50 [4]	Adult S. japonicum worm-killing (adult S. japonicum; 5 μg/mL)	Adult S. japonicum worm-killing (adult S. japonicum; 10 μg/mL)	Juvenile S. japonicum worm-killing [5]	IC50 (β-hematin formation; listed as chloroquine)
CCCCNC[C@@H](O)Cn1c2ccc(Cl)cc2c2cc(Cl)ccc21 [(R)-7, (R)-1-(butylamino)-3-(3,6-dichloro-9H-carbazol-9-yl)propan-2-ol]	344 ± 54 nM	22	45	7.69 µM	75.13%	119 ± 7.14 µM	172 ± 32 nM	+	+	+	
CCCCNC[C@H](O)Cn1c2ccc(Cl)cc2c2cc(Cl)ccc21 [(S)-7, (S)-1-(butylamino)-3-(3,6-dichloro-9H-carbazol-9-yl)propan-2-ol]	378 ± 91 nM	24	83	9.34 µM	80.09%	106 ± 8.42 µM	112 ± 30 nM	+	+	+	
CCN(CC)Cc1cc(Nc2ccnc3cc(Cl)ccc23)ccc1O [Amodiaquine, reference compound]					100%	15.9 ± 1.29 µM					
CCN(CC)CCCC(C)Nc1ccnc2cc(Cl)ccc12 (stereo not drawn) [Chloroquine, reference compound]	15 ± 8 nM				97.8%	61 ± 5.55 µM	231 ± 24 nM				61 µM
OC(CN1CCCC1)Cn1c2ccc(Cl)cc2c2cc(Cl)ccc21 (stereo not drawn) [Compound 3, 1-(3,6-Dichloro-9H-carbazol-9-yl)-3-(pyrrolidin-1-yl)propan-2-ol]	2670 ± 870 nM				10.76%				+		
OC(CN1CCCCC1)Cn1c2ccc(Cl)cc2c2cc(Cl)ccc21 (stereo not drawn) [Compound 4, 1-(3,6-Dichloro-9H-carbazol-9-yl)-3-(piperidin-1-yl)propan-2-ol]									+		
OC(CN1CCOCC1)Cn1c2ccc(Cl)cc2c2cc(Cl)ccc21 (stereo not drawn) [Compound 5, 1-(3,6-Dichloro-9H-carbazol-9-yl)-3-morpholinopropan-2-ol]	1290 ± 329 nM				0%						
CCCCCCNCC(O)Cn1c2ccc(Cl)cc2c2cc(Cl)ccc21 (stereo not drawn) [Compound 9, 1-(3,6-Dichloro-9H-carbazol-9-yl)-3-(hexylamino)propan-2-ol]	274 ± 63 nM	22	126	5.92 µM	81.85%	55 ± 5.87 µM	47 ± 10 nM	±	+	+	
CCCCCCCNCC(O)Cn1c2ccc(Cl)cc2c2cc(Cl)ccc21 (stereo not drawn) [Compound 10, 1-(3,6-Dichloro-9H-carbazol-9-yl)-3-(heptylamino)propan-2-ol]	179 ± 44 nM	28	95	5.14 µM	74.74%	91.6 ± 4.67 µM	54 ± 10 nM	±	+	+	
CCCCCCCCNCC(O)Cn1c2ccc(Cl)cc2c2cc(Cl)ccc21 (stereo not drawn) [Compound 11, 1-(3,6-Dichloro-9H-carbazol-9-yl)-3-(octylamino)propan-2-ol]	132 ± 59 nM	29	70	3.77 µM	50.59%	65.4 ± 4.9 µM	54 ± 6 nM	±	+	+	
C[C@H]1[C@@H](O)O[C@@H]2O[C@@]3(C)CC[C@H]4[C@H](C)CC[C@@H]1[C@@]24OO3 [Dihydroartemisinin, reference compound]							5 ± 0.2 nM				
O=C(C1CCCCC1)N1CC(=O)N2CCc3ccccc3C2C1 (stereo not drawn) [Praziquantel, reference compound]								+	+		
